In ChEMBL document CHEMBL1151763, “Identification of diarylsulfone sulfonamides as secreted frizzled related protein-1 (sFRP-1) inhibitors” (J Med Chem, 2008):
Values after ≈ are worked out from the molar mass of the structure shown. Active and inactive are the calls of the source. The rule behind the calls is not given here.

Key:
[1] = biological target: T1, Secreted frizzled-related protein 1 (Homo sapiens) (UniProt Q8N474); assay: Inhibition of human sFRP1 expressed in human U2OS assessed as fold induction in luciferase activity at 30 uM by TCF-luciferase reporter gene assay relative to control
T1 sequence (whole entry): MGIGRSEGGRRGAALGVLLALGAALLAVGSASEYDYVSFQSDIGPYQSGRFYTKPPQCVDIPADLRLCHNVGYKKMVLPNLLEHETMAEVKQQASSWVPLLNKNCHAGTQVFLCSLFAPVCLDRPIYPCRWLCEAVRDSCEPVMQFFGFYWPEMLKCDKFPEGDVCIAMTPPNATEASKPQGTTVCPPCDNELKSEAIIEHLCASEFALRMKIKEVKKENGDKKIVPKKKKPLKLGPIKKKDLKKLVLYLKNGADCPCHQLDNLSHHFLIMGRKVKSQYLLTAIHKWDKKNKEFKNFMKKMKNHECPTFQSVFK
Procedure, shortened: (§1)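 U2OS human osteosarcoma cells transfected with human sFRP-1, Wnt-3 and a TCF-luciferase reporter (canonical Wnt read-out). Inhibitor tested at 15 µM or 30 µM. Luciferase signal without inhibitor set at 1; fold induction measured in quadruplicate.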

[2] = Metabolic stability in rat microsomes assessed as half life; format: ADME, Microsome
[3] = biological target: T2, Secreted frizzled-related protein 1 (Homo sapiens, UniProt Q8N474); assay: Inhibition of human sFRP1 expressed in human U2OS assessed as luciferase activity by TCF-luciferase reporter gene assay
T2 sequence (Q8N474 whole entry): T1 sequence (whole entry)
Procedure, shortened: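 Cell-based functional assay in U2OS human osteosarcoma cells transfected with human sFRP-1, Wnt-3 and a TCF-luciferase reporter gene measuring canonical Wnt pathway activation; EC50 derived from luciferase signal.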

[4] = Aqueous solubility at pH 7.4; format: physicochemical; settings: buffer
CYP2D6 = CYP2D6 (Homo sapiens, UniProt P10635); assay: Inhibition of CYP2D6 at 3 uM; format: ADME
CYP3A4 = CYP3A4 (Homo sapiens, UniProt P08684); assay: Inhibition of CYP3A4 at 3 uM; format: ADME
[5] = biological target: T1, Secreted frizzled-related protein 1 (Homo sapiens); assay: Inhibition of human sFRP1 expressed in human U2OS assessed as fold induction in luciferase activity at 15 uM by TCF-luciferase reporter gene assay relative to control; procedure, shortened: as §1
CYP2C9 = CYP2C9 (Homo sapiens, UniProt P11712); assay: Inhibition of CYP2C9 at 3 uM; format: ADME
[6] = biological target: T2, Secreted frizzled-related protein 1; assay: Binding affinity to human sFRP1 by fluorescence spectroscopy
Procedure, shortened: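 Binding constant (K_D) taken from changes in intrinsic tryptophan fluorescence of sFRP-1 on inhibitor binding; excitation 295 nm, emission 340 nm. Stoichiometry of binding also determined.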

[7] = Metabolic stability in human microsomes assessed as half life; format: ADME, Microsome
Mus musculus = species: Mus musculus; assay: Increase in bone formation in mouse calvaria assessed as number of osteoblast on bone surface at 5 uM after 7 days relative to control; format: functional
[8] = Increase in bone formation in mouse calvaria assessed as increase in bone area at 5 uM after 7 days relative to control; format: functional

CYP2D6, sequence (P10635 whole entry): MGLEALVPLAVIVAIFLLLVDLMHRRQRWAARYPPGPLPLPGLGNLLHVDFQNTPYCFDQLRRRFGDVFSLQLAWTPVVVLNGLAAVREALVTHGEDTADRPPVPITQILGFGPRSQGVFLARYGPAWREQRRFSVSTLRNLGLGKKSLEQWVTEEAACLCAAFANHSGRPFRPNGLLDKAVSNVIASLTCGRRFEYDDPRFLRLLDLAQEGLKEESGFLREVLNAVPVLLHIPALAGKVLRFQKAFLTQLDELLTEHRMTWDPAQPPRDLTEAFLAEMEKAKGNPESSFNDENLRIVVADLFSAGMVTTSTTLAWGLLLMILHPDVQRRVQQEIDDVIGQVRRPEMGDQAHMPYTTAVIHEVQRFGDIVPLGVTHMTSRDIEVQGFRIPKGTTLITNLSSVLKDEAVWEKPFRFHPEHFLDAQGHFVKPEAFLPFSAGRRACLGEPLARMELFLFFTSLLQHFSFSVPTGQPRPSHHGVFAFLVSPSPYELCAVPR
CYP3A4, sequence (P08684 whole entry): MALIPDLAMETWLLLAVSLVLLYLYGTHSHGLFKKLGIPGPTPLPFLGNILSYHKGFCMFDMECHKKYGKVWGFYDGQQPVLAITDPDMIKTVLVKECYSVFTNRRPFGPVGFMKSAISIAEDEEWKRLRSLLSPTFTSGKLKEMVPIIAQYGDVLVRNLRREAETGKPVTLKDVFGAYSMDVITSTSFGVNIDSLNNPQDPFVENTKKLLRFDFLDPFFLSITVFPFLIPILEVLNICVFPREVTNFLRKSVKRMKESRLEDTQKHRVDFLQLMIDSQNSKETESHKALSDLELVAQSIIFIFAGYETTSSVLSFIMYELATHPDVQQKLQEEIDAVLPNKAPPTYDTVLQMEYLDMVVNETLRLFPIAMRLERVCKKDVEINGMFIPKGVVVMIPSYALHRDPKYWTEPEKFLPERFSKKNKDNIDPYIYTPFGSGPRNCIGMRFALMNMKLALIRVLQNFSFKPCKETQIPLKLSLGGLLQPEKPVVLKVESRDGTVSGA
CYP2C9, sequence (P11712 whole entry): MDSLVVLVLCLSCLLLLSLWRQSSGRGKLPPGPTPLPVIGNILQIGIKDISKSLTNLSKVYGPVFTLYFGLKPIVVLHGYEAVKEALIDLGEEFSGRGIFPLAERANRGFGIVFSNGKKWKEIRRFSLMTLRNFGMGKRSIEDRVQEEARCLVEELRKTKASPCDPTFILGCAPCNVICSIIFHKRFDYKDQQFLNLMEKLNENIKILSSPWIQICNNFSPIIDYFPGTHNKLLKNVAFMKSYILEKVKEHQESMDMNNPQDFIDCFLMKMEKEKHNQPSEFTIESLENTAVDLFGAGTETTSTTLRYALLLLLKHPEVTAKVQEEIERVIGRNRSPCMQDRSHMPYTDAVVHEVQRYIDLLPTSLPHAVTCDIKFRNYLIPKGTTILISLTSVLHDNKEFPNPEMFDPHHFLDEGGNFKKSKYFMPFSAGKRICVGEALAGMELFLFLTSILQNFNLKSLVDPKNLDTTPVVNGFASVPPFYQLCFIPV

| SMILES | half-life [2] [min] | EC50 [3] [µM] | solubility [4] [µg/mL] | inhibition at 3 µM (CYP2D6) [%] | inhibition at 3 µM (CYP3A4) [%] | fold change (FC) [5] | inhibition at 3 µM (CYP2C9) [%] | further results |
| --- | --- | --- | --- | --- | --- | --- | --- | --- |
| Cc1ccc(S(=O)(=O)c2ccc(Cl)cc2)cc1S(=O)(=O)Nc1ccccc1 |  |  |  |  |  |  |  | fold change (FC) [1]: 1 |
| CCc1ccc(S(=O)(=O)c2ccccc2)cc1S(=O)(=O)NCCCN1CCCC1 | 16 | 9 | > 100 | 25 | 78 | 4.2 | 25 |  |
| O=S(=O)(NCCc1ccccc1)c1cccc(S(=O)(=O)c2ccccc2)c1 |  |  |  |  |  | < 1 |  |  |
| CCc1ccc(S(=O)(=O)c2ccccc2)cc1S(=O)(=O)NCCCN(C)C | 12 | 1.27 | 26 (≈ 63.3 µM) | 9 | 43 | 3.3 | 14 | half-life [7]: 26.7 min |
| Cc1ccc(S(=O)(=O)c2ccc(F)cc2)cc1S(=O)(=O)NCCc1ccccc1 |  |  |  |  |  | 2.7 |  |  |
| Cc1ccc(S(=O)(=O)c2ccccc2)cc1S(=O)(=O)NCc1ccccc1 |  |  |  |  |  |  |  | fold change (FC) [1]: < 1 |
| CCc1ccc(S(=O)(=O)c2ccccc2)cc1S(=O)(=O)NCCc1ccc(OC)c(OC)c1 | 1 | 6.97 | 1 (≈ 2.04 µM) | 11 | 96 | 3 | 84 | Activity (Mus musculus): Active; Activity [8]: 50% |
| Cc1ccc(S(=O)(=O)c2ccc(C)c(S(=O)(=O)NCCc3ccccc3)c2)cc1 |  |  |  |  |  | 2.2 |  |  |
| COc1ccc(S(=O)(=O)c2ccccc2)cc1S(=O)(=O)NCCc1ccccc1 |  |  |  |  |  | 1.5 |  |  |

The next lines start with results.

| half-life [2] [min] | EC50 [3] [µM] | solubility [4] [µg/mL] | inhibition at 3 µM (CYP2D6) [%] | inhibition at 3 µM (CYP3A4) [%] | fold change (FC) [5] | inhibition at 3 µM (CYP2C9) [%] | SMILES | further results |
| --- | --- | --- | --- | --- | --- | --- | --- | --- |
| 5 | 3.88 | 1 (≈ 2.41 µM) | 12 | 70 | 2.5 | 41 | Cc1ccc(S(=O)(=O)c2ccccc2)cc1S(=O)(=O)NCCc1ccccc1 | Kd [6]: 0.35 µM |
|  |  |  |  |  | 1.3 |  | Cc1ccc(S(=O)(=O)c2ccccc2)cc1S(=O)(=O)NCCCc1ccccc1 |  |
|  |  |  |  |  | < 1 |  | Cc1ccc(S(=O)(=O)c2ccccc2)cc1S(=O)(=O)N(C)CCc1ccccc1 |  |
|  |  |  |  |  | 3.3 |  | CCc1ccc(S(=O)(=O)c2ccccc2)cc1S(=O)(=O)NCCc1ccccc1 |  |
